In ChEMBL document CHEMBL1142748, “The tert-butyl dimethyl silyl group as an enhancer of drug cytotoxicity against human tumor cells” (Bioorg Med Chem Lett, 2005):
The source made the active and inactive calls. The calls are words filed in the database; no cut-off is given here.

Legend:
MCF7S [1] = assay: Concentration required for Total growth inhibition of MCF-7 human breast cancer cells; assay type: functional
Summary of the method: (§1)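 MCF7 breast cancer cells were grown in 96-well format following a modified NCI protocol. Compounds in DMSO were tested in duplicate at five 10-fold dilutions, and controls received equivalent DMSO. After 48 h exposure, cells were fixed with ice-cold 50% (w/v) TCA for 60 min at 4 °C, then stained by SRB and read at OD 490 nm. Percent growth came from start versus end OD, corrected for medium background. GI50 and TGI were taken from curves as the mean of 2–4 experiments ± SD.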

HL-60 [2] = assay: Concentration required for 50% reduction of cellular net growth of HL60 human leukemia cells; assay type: functional
Summary of the method: (§2)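 HL60 leukemia cells were grown in 96-well format following a modified NCI protocol. Compounds in DMSO were tested in duplicate at five 10-fold dilutions, and controls received equivalent DMSO. After 48 h exposure, cells were fixed with ice-cold 80% (w/v) TCA for 60 min at 4 °C, then stained by SRB and read at OD 490 nm. Percent growth came from start versus end OD, corrected for medium-only background. GI50 and TGI were read from dose–response curves as the mean of 2–4 experiments ± SD.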

MCF7S [3] = assay: Concentration required for 50% reduction of cellular net growth of MCF-7 human breast cancer cells; assay type: functional; summary of the method: as §1
HL-60 [4] = assay: Concentration required for Total growth inhibition of HL60 human leukemia cells; assay type: functional; summary of the method: as §2
HL-60 [5] = assay: Lethal concentration required for net loss in 50% of HL60 human leukemia cells; assay type: functional; conditions: read-out: LC50 (the source's name)
Summary of the method: (§3)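 Modified NCI protocol with SRB read-out after 48 h drug exposure. Compounds were diluted from a DMSO stock at 400× the top final concentration, at five 10-fold dilutions in duplicate, with DMSO-matched controls. Cells were fixed with ice-cold TCA (80% w/v for HL60, 50% w/v for MCF7) for 60 min at 4 °C. OD was read at 490 nm and corrected for medium-only background. Percent growth came from OD at the start versus the end of exposure. LC50 is the concentration giving net loss of 50% of cells, from dose-response curves; values are means of 2–4 experiments.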

MCF7S [6] = assay: Lethal concentration required for net loss in 50% of MCF-7 human breast cancer cells; assay type: functional; conditions: read-out: LC50 (the source's name); summary of the method: as §3
HL-60 [7] = assay: Concentration required for 50% reduction of cellular net growth of HL60 human leukemia cells; na=no activity; assay type: functional, cell-based; summary of the method: as §2
MCF7S [8] = assay: Concentration required for 50% reduction of cellular net growth of MCF-7 human breast cancer cells; na=no activity; assay type: functional, cell-based; summary of the method: as §1
MCF7S [9] = assay: Concentration required for 50% reduction of cellular net growth of MCF-7 human breast cancer cells;na=no activity; assay type: functional, cell-based; summary of the method: as §1

SMILES | GI50 (HL-60 [2]) [µM] | GI50 (MCF7S [3]) | GI50 (HL-60 [7]) | TGI (MCF7S [1]) [µM] | other results
CC(C)(C)[Si](C)(C)O[C@H]1CCCO[C@@H]1/C=C\CO | 26 | 6.4 µM | – | 23 | TGI (HL-60 [4]): 64 µM; CC50 (HL-60 [5]): 88 µM; CC50 (MCF7S [6]): 63 µM
COC(=O)/C=C/C[C@H]1OCCC[C@@H]1OC(C)=O | – | – | inactive | – | GI50 (MCF7S [8]): inactive
COC(=O)/C=C/C[C@H]1OCCC[C@@H]1O | – | – | inactive | – | GI50 (MCF7S [9]): inactive
C=CCO[C@H]1CCCO[C@@H]1CC=O | – | – | inactive | – | –
COC(=O)/C=C/[C@H]1OCCC[C@@H]1O[Si](C)(C)C(C)(C)C | 22 | 24 µM | – | 80 | TGI (HL-60 [4]): 69 µM; CC50 (MCF7S [6]): 94 µM
COC(=O)/C=C/C[C@H]1OCCC[C@@H]1OC(=O)c1ccccc1 | – | inactive | inactive | – | –
OC/C=C/[C@H]1OCCC[C@@H]1O | – | – | inactive | – | GI50 (MCF7S [9]): inactive

The next lines start with results.

GI50 (HL-60 [2]) [µM] | GI50 (MCF7S [3]) | GI50 (HL-60 [7]) | SMILES | TGI (MCF7S [1]) [µM] | other results
40 | 21 µM | – | CC(C)(C)[Si](C)(C)O[C@H]1CCCO[C@@H]1CC=O | 82 | –
– | – | inactive | CC(C)(C)[Si](C)(C)O[C@H]1CCCO[C@@H]1CC#N | – | –
31 | 61 µM | – | CC(C)(C)[Si](C)(C)O[C@H]1CCCO[C@@H]1/C=C/CO | – | –
– | 32 µM | inactive | COC(=O)/C=C\[C@H]1OCCC[C@@H]1O[Si](C)(C)C(C)(C)C | 82 | –
22 | 18 µM | – | COC(=O)/C=C/C[C@H]1OCCC[C@@H]1O[Si](C)(C)C(C)(C)C | 48 | TGI (HL-60 [4]): 77 µM
46 | 55 µM | – | CC(C)(C)[Si](C)(C)O[C@H]1CCCO[C@@H]1CCO | – | –
– | 86 µM | inactive | CC(C)(C)[Si](C)(C)OC/C=C/[C@H]1OCCC[C@@H]1O | – | –
27 | 25 µM | – | CC(C)(C)[Si](C)(C)O[C@H]1CCCO[C@@H]1C/C=C/CO | 83 | –
